bCat nuc transl: alters nuclear translocation of beta-catenin in HeLa cells; nuclear translocation activity, % at 5 µM; 190,000 tested, 0.3% active; immunofluorescence imaging; AID 1665;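 active means nuclear translocation activity above 50% at 5 µM, with a well cell count of 50 or more; inconclusive means wells under 50 cells across six images, flagged as toxic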;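 further: per-cell ratio of nuclear to cytoplasmic median beta-catenin stain intensity; plate controls were DMSO negative control for no effect and GSK-3 inhibitor IX positive control for full effect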
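Technique: fluorescence imaging of beta-catenin antibody stain plus DAPI / Material: human HeLa cell line / Incubation: compound treatment 24 h, 37°C, 5% CO2 / Read-out basis: % activation of per-cell nuclear versus cytoplasmic median beta-catenin signal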
MT stabilize HCS: stabilizes microtubules in HeLa cells. HeLa tubulin immunostaining HCS, 24 h; share of cells brighter than vehicle mean+2SD. % tubulin-high responders, % at 10 µM. 200,000 tested, 0.83% active. AID 2205;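 active means plate Z-score above 3 for both tubulin-high and condensed-nucleus cell shares, with cell loss under 80%, at 10 µM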;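 further: anti alpha tubulin signal scored within the nucleus-defined area of each cell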
ROMK mod: modulators of human ROMK potassium channel; P48048; Tet-inducible ROMK, thallium flux fluorescence; actives lie on both sides; B-score at 10 µM; 130,000 tested, 2% active; AID 1918;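 active means signal ratio slope over the read window, or its plate-corrected B-score, at least 3 SD from the plate mean, either direction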;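 further: B-score of the F/F0 ratio slope over 7 to 12 s after thallium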
Target sequence (P48048 whole entry, looked up): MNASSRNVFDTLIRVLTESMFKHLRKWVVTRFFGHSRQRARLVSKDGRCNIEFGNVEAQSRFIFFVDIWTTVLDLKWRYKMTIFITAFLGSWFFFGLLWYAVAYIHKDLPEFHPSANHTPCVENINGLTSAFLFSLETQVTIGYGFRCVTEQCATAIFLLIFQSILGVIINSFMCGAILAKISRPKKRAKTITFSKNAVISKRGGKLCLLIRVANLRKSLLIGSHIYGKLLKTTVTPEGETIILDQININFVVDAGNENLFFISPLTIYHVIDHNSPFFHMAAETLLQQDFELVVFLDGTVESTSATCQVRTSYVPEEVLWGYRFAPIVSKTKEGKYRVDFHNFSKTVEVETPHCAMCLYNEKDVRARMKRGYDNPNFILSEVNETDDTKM
ROMK hit retest: human ROMK channel modulation, retest confirmation. shares compounds with ROMK mod. ROMK thallium flux, fluorescence ratio; stronger effect = lower value. normalized thallium flux (F/F0 slope) at 10 µM. 3,000 tested, 54% active;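 active means Flux at 10 µM at least 3 SD below or above vehicle control mean in one or both replicates; inconclusive means no clear call, values can overlap the other calls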
* hit, by the source's call; ? = inconclusive; nt = no result shown. In the library only some 1.9% were active in any assay of this set; here they are far more common.

SMILES	bCat nuc transl	MT stabilize HCS	ROMK mod	others
NCCCNc1ccc([N+](=O)[O-])cc1C(F)(F)F	-3	1	-8.3*	ROMK hit retest=0.066*
Cc1ccc(N/C=C(\C#N)S(=O)(=O)c2ccccc2)cc1	3	5	2.5*	ROMK hit retest=0.078
O=c1c2ccccc2c(C=Nc2ccc(O)cc2)c(O)n1Cc1ccccc1	1	nt	-4.6*	ROMK hit retest=0.041*
COCCN(Cc1ccccc1)C(=S)Nc1ccc(Cl)cc1	0	1	6*	ROMK hit retest=0.081
CN(CCCNC(=O)CSc1cc(=O)n(C)c2ccc(Cl)cc12)Cc1ccccc1	0	2	nt
COc1ccnc(N=CNOCc2ccc(Cl)cc2)c1C#N	-2	nt	nt
CCn1c(=O)[nH]c(=O)c2c(N)c(C(=O)c3cc(F)ccc3F)sc21	0	nt	nt
COC(=O)C1CCN(C(=O)c2ccc(SC)cc2OC)CC1	-3	3	-0.65
CC(=O)[C@H]1CC[C@H]2[C@@H]3CCC4=CC(=O)CC[C@]4(C)[C@H]3CC[C@]12C	-2	6	nt	ROMK hit retest=0.065*
CC(=C/C(=O)O)/C=C/c1ccc([N+](=O)[O-])cc1	1	3	nt
Cc1nc2ccc(S(=O)(=O)Nc3cccc(-c4nc5cccnc5s4)c3C)cc2s1	0	3	-2.1
CCn1c(C(C)NC(=O)c2cccc(C)c2)n[nH]c1=S (centres undefined)	0	3	-0.45
O=S(=O)(NCc1ccccn1)c1ccc(Cl)s1	-4	2	-0.12
N#C/C(=C\c1cccc(Cl)c1)c1n[nH]c(Cn2cncn2)n1	0	2	-2.6*	ROMK hit retest=0.053*
CCOc1ccccc1/C=N/NC(=O)CNC(=O)c1cccs1	-3	6	-2.1*	ROMK hit retest=0.07
COc1ccc(NC(=O)Cn2c(C)cc(=O)c3ccccc32)cc1	-2	3	-0.98
Cc1c(C(=O)O)oc2c1/C(=N\O)CCC2	0	1	nt
COc1ccc(-c2n(CC(=O)OC3CC(C)CCC3C(C)C)c3ccccc3[n+]2C)cc1 (centres undefined)	3	6	-1.8*	ROMK hit retest=0.038*
Cc1cccc(OCCCCNCc2ccccc2)c1	2	3	-1.3*	ROMK hit retest=0.062*
CC(C)(C)c1cnnn1-c1ccc(C(=O)CCl)cc1	-1	3	nt	ROMK hit retest=0.054*
Cc1cc(C(=O)N2CCN(c3ccccn3)CC2)no1	-3	2	nt
CCCOc1ccc(-c2cc(C(=O)NCC3CCCO3)c3ccccc3n2)cc1 (centres undefined)	2	3	-4.2*	ROMK hit retest=?
C=CCN1C(=O)/C(=c2\sc3nc(=O)c(Cc4ccc(OC)c(OC)c4)nn3c2=O)c2ccccc21	2	nt	nt
C=CCOc1c(/C=N\NC(N)=O)cccc1OC	0	nt	nt
COc1ccc(OC)c(C2=NOC(C(=O)NCc3ccco3)C2)c1 (centres undefined)	nt	21*	3.5*	ROMK hit retest=0.079
SMILES	bCat nuc transl	MT stabilize HCS	ROMK mod	others
Cc1nnsc1Sc1ccccc1	0	3	-0.073
COC(=O)c1ccccc1NC(=S)NC(=O)c1ccccc1	1	2	nt
CCCCC1C2=C(CC(C)(C)CC2=O)OC2=C1C(=O)CC(C)(C)C2	-1	3	nt
CCOC(=O)c1ccccc1NS(=O)(=O)c1ccccc1	-1	3	nt
CCSc1nnc(COc2ccccc2)n1CC	1	nt	nt
CCc1cccc(CC)c1NC(=O)CN1C2CCCC1CC(NC(=O)Nc1cccc(OC)c1)C2 (centres undefined)	-1	4	-4*	ROMK hit retest=?
C#CC(C)(CC)NC(=O)c1cc2nc(C3CC3)cc(C(F)(F)F)n2n1 (centres undefined)	0	2	-1
COc1ccc(OC)c2c(C)cc(N3CCN(C(=O)c4ccc(F)cc4)CC3)nc12	-4	2	nt
COC(=O)c1ccc(Oc2nc(C)cc(Oc3ccccc3)n2)cc1	-2	3	-1.3
C=CCC(CC=C)(NC(=O)c1cccc(C)c1)c1ccccc1	nt	2	nt
COc1ccc(NC(=O)/C(C#N)=C/c2ncc([N+](=O)[O-])n2C)c(OC)c1	-1	nt	nt
O=C(CSc1ncn[nH]1)NCCC(c1ccccc1)c1ccccc1	-2	2	nt
COc1cccc(CNC(=O)C2CCN(Cc3cnn(-c4ccccc4)c3-n3cccc3)CC2)c1	5	3	-3.5*	ROMK hit retest=0.055*
O=C(NCc1ccco1)C1CC(c2ccccc2C(F)(F)F)=NO1 (centres undefined)	4	nt	nt
COc1ccccc1Oc1ccc(S(=O)(=O)NCc2ccccn2)cc1	nt	1	-2.7*	ROMK hit retest=0.073
Cc1ccc(S(=O)(=O)N(C)c2ccc(C(=O)N3CCN(Cc4ccc5c(c4)OCO5)CC3)cc2)cc1	nt	1	-5*	ROMK hit retest=0.063*
Cc1cccc(N(CC(=O)NCc2ccc3c(c2)OCO3)C(=O)CCC(=O)Nc2ccccn2)c1	-1	2	nt
CCOC(=O)C(Sc1cc(-c2ccccc2)nc2ncnn12)C(C)=O (centres undefined)	1	nt	0.17
Nc1nc(-c2ccccc2)cc(-c2ccccc2O)n1	-12	2	0.91
CC1(C)C2CCC1(CS(=O)(=O)N1CCCc3ccccc31)C(=O)C2 (centres undefined)	0	3	-3.4*	ROMK hit retest=0.07
CC(C)(C)c1ccc(CSc2nnc(-c3ccccn3)n2Cc2ccco2)cc1	-1	1	-0.14
CCN(CC)S(=O)(=O)c1ccc(Cl)c(OC)c1	2	2	-0.45
CC(=O)Nc1ccc(S(=O)(=O)NCCC(=O)NCCc2ccc(F)cc2)cc1	-1	2	nt	ROMK hit retest=0.081
O=C1/C(=C\c2ccc(O)c(O)c2)C(c2ccccc2)=NN1c1ccccc1	0	8	-3.9*	ROMK hit retest=?
Cc1c(CCOC(=O)C23CC4CC(CC(C)(C4)C2)C3)sc[n+]1CC(=O)c1ccccc1	-1	2	-5.9*	ROMK hit retest=0.06*
SMILES	bCat nuc transl	MT stabilize HCS	ROMK mod	others
Cc1ccc(S(=O)(=O)CC(CN2CCCCC2)N2CCCCC2)cc1 (centres undefined)	3	10	-0.67
Cc1cc(/C=C2/C(=O)N(C)C(=S)N2C)ccc1N1CCCC1	2	1	-1.1
NCCc1c(-c2ccccc2)n(-c2ccccc2)c2ccccc12	30	10	-3.4*	ROMK hit retest=0.061*
O=C(/C=C\c1cccs1)c1c(O)ccc2ccc(=O)oc12	0	3	-5*	ROMK hit retest=0.05*
O=C(N/N=C/c1cc(Br)cs1)c1ccc2c(c1)OCCO2	-1	nt	-0.28
CCOc1cccc2sc(N(CCCN(C)C)C(=O)Cc3ccccc3)nc12	0	6	-3.2*	ROMK hit retest=0.057*
COc1ccccc1NC(=O)CSc1nnc(COc2ccccc2OC)n1C	0	3	-0.016
COC(=O)/C(=C\c1cc(OC)c(OC)c(OC)c1)c1nc2ccccc2[nH]1	1	6	-1.8
COC(=O)c1ccc(COc2ccccc2/C=N/NS(=O)(=O)c2ccc(C)cc2)cc1	0	11	0.036
COC(=O)c1c(S(=O)(=O)NCc2ccccc2)sc(C(=O)O)c1C	-4	1	2
COC(=O)CCC/C=C1\SC[C@@H](NC(=O)c2ccccc2)C1NC(C)=O (some centres undefined)	0	2	-0.084
Cc1ccc(NS(=O)(=O)c2cc(-c3n[nH]c(=O)c4ccccc34)ccc2C)cc1	11	11	0.43

Screening results deposited in PubChem BioAssay by several laboratories.
